In ChEMBL document CHEMBL4706638, “Mining Natural Products for Macrocycles to Drug Difficult Targets” (J Med Chem, 2021):

target: Keap1/Nrf2 (Homo sapiens, UniProt Q14145); experiment: Inhibition of Nrf2 peptide (KKKKAFFAQLQLDEETGEFL) binding to Keap1 Kelch domain (321 to 609 residues) (unknown origin) assessed as dissociation constant by surface plasmon resonance based inhibition in solution assay; type: protein assay
Summary of the method: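 Solution-competition SPR at 20 °C in HBS-P (10 mM HEPES, 150 mM NaCl, 0.05% Tween 20, 1.0 mM TCEP, pH 7.40), 10 µL/min. Nrf2 peptide amine-coupled to CM5 chip (400–600 RU). 25 nM Keap1 Kelch domain (aa321–609) preincubated with compound, injected; initial association slopes (5–15 s) vs compound-free controls give free Keap1. KD by nonlinear regression; mean ± SD of three measurements on distinct samples.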

Chain of Keap1/Nrf2 (Q16236 whole entry, the tested form may be a part): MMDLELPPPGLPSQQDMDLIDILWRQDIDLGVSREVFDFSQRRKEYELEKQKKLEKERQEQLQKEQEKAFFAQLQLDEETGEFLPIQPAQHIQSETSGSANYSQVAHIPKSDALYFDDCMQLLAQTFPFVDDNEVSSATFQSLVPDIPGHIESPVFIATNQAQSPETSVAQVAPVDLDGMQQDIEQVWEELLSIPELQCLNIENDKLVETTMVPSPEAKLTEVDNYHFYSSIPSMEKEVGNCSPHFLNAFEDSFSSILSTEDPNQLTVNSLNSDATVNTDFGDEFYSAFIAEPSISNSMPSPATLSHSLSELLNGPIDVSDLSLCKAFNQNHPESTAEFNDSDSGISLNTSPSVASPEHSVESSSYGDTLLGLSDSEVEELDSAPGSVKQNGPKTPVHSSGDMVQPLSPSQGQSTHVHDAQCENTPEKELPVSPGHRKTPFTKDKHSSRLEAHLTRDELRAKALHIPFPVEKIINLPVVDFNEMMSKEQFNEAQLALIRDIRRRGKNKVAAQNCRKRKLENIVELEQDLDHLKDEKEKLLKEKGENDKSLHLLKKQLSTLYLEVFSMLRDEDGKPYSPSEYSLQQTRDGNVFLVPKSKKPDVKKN
Chain of Keap1/Nrf2 (Q14145 whole entry, the tested form may be a part): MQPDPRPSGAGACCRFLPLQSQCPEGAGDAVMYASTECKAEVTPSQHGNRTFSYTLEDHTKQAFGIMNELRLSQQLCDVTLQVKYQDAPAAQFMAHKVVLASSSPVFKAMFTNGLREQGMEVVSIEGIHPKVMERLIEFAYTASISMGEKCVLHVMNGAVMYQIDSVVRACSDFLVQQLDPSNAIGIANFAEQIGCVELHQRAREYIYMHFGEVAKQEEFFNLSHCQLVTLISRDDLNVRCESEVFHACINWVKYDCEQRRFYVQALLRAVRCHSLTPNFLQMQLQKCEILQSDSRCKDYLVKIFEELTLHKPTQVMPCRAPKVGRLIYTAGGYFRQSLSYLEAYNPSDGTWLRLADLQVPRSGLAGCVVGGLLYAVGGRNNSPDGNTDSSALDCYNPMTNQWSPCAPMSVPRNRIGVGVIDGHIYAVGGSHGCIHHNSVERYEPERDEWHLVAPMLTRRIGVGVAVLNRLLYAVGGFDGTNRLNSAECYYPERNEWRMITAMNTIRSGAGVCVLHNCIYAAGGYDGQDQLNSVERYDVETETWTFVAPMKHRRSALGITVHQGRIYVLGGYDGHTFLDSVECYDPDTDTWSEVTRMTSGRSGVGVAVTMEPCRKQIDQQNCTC

**Q.** Which Kd does the source give for `CSC[C@@H](NC(=O)[C@@H](COC(=O)c1ccccc1)NC(=O)[C@@H]1CCCN1C(C)=O)C(=O)N(C)C` here?
**A.** 406 µM

**Q.** For `COC(=O)[C@H]1CSCc2ccccc2C(=O)OC[C@@H](NC(=O)[C@H]2CCCN2C(C)=O)C(=O)N1`, which Kd is on record?
**A.** > 500 µM

**Q.** Which Kd does the source give for `COC(=O)[C@H]1CSCc2ccccc2C(=O)OC[C@@H](NC(=O)[C@@H]2C[C@@H](O)CN2C(C)=O)C(=O)N1` here?
**A.** 270 µM

**Q.** For `CNC(=O)[C@H]1CSCc2ccccc2C(=O)OC[C@@H](NC(=O)[C@@H]2CCCN2C(C)=O)C(=O)N1`, which Kd is on record?
**A.** 209 µM

**Q.** Which Kd does the source give for `COC(=O)[C@H]1CSCc2ccccc2C(=O)OC[C@H](NC(=O)[C@@H]2CCCN2C(C)=O)C(=O)N1` here?
**A.** > 500 µM

**Q.** Which Kd does the source give for `CC(=O)N1CCC[C@H]1C(=O)N[C@@H]1COC(=O)c2ccccc2CSC[C@H](C(N)=O)NC1=O` here?
**A.** > 500 µM

**Q.** How did the Kd turn out when `CCN(CC)C(=O)[C@H]1CSCc2ccccc2C(=O)OC[C@@H](NC(=O)[C@@H]2CCCN2C(C)=O)C(=O)N1` was run?
**A.** > 500 µM

**Q.** Which Kd does the source give for `COC(=O)[C@@H]1CSCc2ccccc2C(=O)OC[C@H](NC(=O)[C@@H]2CCCN2C(C)=O)C(=O)N1` here?
**A.** > 500 µM

**Q.** `COC(=O)[C@H]1CSCc2ccccc2C(=O)OC[C@@H](NC(=O)[C@@H]2CCCN2C(C)=O)C(=O)N1` was tested. Which Kd did it give?
**A.** 237 µM

**Q.** With `CC(=O)N1CCC[C@H]1C(=O)N[C@@H]1COC(=O)c2ccccc2CSC[C@H](C(=O)N(C)C)NC(=O)CNC1=O` as the compound, how does the Kd read?
**A.** > 500 µM

**Q.** `CC(=O)N1CCC[C@H]1C(=O)N[C@@H]1CCOC(=O)c2ccccc2CSC[C@H](C(=O)N(C)C)NC1=O` was tested. Which Kd did it give?
**A.** > 500 µM

**Q.** `COC(=O)[C@@H]1CSCc2ccccc2C(=O)OC[C@@H](NC(=O)[C@@H]2CCCN2C(C)=O)C(=O)N1` was tested. Which Kd did it give?
**A.** > 500 µM
